In the library only some 2.9% were active in any assay of this set; here they are far more common.
SUMO HTRF inh: SUMOylation inhibition | P63279 | HTRF SUMOylation assay, SAE1/SAE2 + UBC9, in vitro | inhibition, % at 35 µM | hit rate 0.36% among 290,000 | AID 2006; in the data active means inhibition above about 50%, passing the limit was not always enough
Target sequence (P63279 whole entry, looked up): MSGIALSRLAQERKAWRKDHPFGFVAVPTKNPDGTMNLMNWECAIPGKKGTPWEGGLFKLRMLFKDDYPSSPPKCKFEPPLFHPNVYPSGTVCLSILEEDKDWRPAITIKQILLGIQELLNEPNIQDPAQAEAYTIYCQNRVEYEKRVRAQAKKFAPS
NALP1 yeast inh: blocks the NALP1 inflammasome reconstituted in yeast | S. cerevisiae NALP1/ASC/caspase-1 growth, X-gal OD620, 72 h | inhibition, % at 10 µM | hit rate 0.61% among 280,000; in the data active means inhibition mostly above about 24%, no sharp cut-off; inactive means mostly below about 32%
IMP-1 inhibitor: blocks Pseudomonas aeruginosa IMP-1 metallo-beta-lactamase; hit rate 0.45% among 290,000; inhibition, % at 5.6 µM; AID 1556; purified IMP-1, nitrocefin hydrolysis, epi-absorbance fluorescence;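 active means inhibition above the mean plus 3 SD of all compounds in the same screening run, cut at about 4.5% in these data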;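 further: 0% = IMP-1 with DMSO and 100% = DMSO wells lacking enzyme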
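assay system = purified recombinant IMP-1 metallo-beta-lactamase enzyme | schedule = 15 min preincubation plus 25 min reaction at 25 °C | signal = Epi-absorbance fluorescence, 480 nm excitation, 530 nm emission | read-out basis = percent inhibition from optical density relative to buffer-blank wells | controls = IMP-1 with DMSO as 0%, enzyme-free DMSO as 100%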
VIM-2 inh: blocks Pseudomonas aeruginosa VIM-2 metallo-beta-lactamase. purified VIM-2, nitrocefin hydrolysis, epi-absorbance fluorescence. inhibition, % at 5.6 µM. hit rate 0.89% among 290,000. AID 1527;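 active means inhibition above the mean of all tested compounds plus 3 SD, cutoff set per screening run, cut at about 7.5% in these data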;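 further: red hydrolysis product quenches plate fluorescence so inhibitors raise well fluorescence; 0% = enzyme with DMSO and 100% = DMSO without enzyme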
SUMO Mot1 rescue: SUMOylation pathway inhibition by Mot1-301 growth rescue | S. cerevisiae Mot1-301 growth rescue, ATP luminescence, 38.5C; percent above DMSO median, 100 means doubled | growth rescue, % at 18.8 µM | hit rate 1% among 320,000;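 active means every valid replicate shows activation above 250% relative to neutral control wells; inactive means the rest, any valid replicate at or below 250%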;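 further: OY570 slx delta 5 strain wells were the positive control but not used for scaling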
DNA FID counter: fluorescent intercalator displacement, NS3 helicase counter-screen; hit rate 0.17% among 290,000; DNA fluorescent intercalator displacement, fluorescence; inhibition, % at 7.9 µM; in the data active means inhibition above about 37%;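 further: 0% = vehicle and 100% = reference compound; higher means more ethidium bromide displaced from hairpin DNA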
Yeast Mot1 SUMO: inhibits SUMO pathway, affecting Mot1-301 yeast growth. S. cerevisiae Mot1-301 galactose growth, ATP luminescence, 24 h; -100 = growth of slx-deleted rescue strain. shares compounds with SUMO Mot1 rescue. 2,300 tested, under 10 active. growth activity, percent, % at 42 µM;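 active means Signal drops as the depositor expects, and the fitted half-maximal dose is no more than ten times the top valid tested dose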;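 further: more negative values mean stronger growth rescue toward the control strain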
* hit, by the source's call; · = no result shown; + = active, no number; ! = not confirmed by another sample.

SMILES | SUMO HTRF inh | NALP1 yeast inh | IMP-1 inhibitor | VIM-2 inh | SUMO Mot1 rescue | DNA FID counter | Yeast Mot1 SUMO
Cn1c(=O)c2c(nc(N/N=C/c3ccc(OC(=O)c4ccco4)cc3)n2Cc2ccccc2Cl)n(C)c1=O | 13.7 | 20.7 | -0.9 | 0.2 | + | -2.3 | 0.2
CSc1ccccc1NC(=O)CN1CC(C)OC(C)C1 (centres undefined) | -5.4 | 7.3 | -2.5 | -4.7 | · | -10.2 | ·
Cn1c(C(=O)NCCN2CCN(Cc3ccccc3)CC2)cc2c(=O)n(C)c3ccccc3c21 | -4.6 | 11.9 | · | · | -7.6 | · | ·
COc1cc(/C=N/NC(=O)c2ccc(COc3ccccc3Cl)o2)cc(Br)c1O | 7.7 | 21.7 | -2.6 | -1.4 | -4.0 | -20.4 | ·
Cc1cc(C(F)F)n2ncc(C(=O)NCCc3ccc(Cl)cc3)c2n1 | 5.0 | -17.7 | 0.6 | -2.0 | 539.8* | -15.8 | -0.3
O=C(CCCc1nc(-c2ccc(Cl)cc2)no1)NC1CCCCC1 | 9.2 | 16.6 | 0.1 | 1.2 | 861.5* | -26.0 | 0.7
O=C(OCC(=O)N1CCCC1=O)c1ccc(F)c(S(=O)(=O)N2CCOCC2)c1 | -8.9 | 9.6 | -2.5 | -3.5 | -12.4 | -14.0 | ·
CCc1ccc(NC(=O)c2cnc(N3CCN(c4ccccn4)CC3)c3ccccc23)cc1 | -2.9 | -2.2 | -0.8 | -0.3 | 519.5 | -7.8 | ·
CCN1C(=O)[C@H]2[C@@H](c3ccc(C)cc3)N3C(=O)N(c4cccc(F)c4)C(=O)[C@@]3(C)[C@H]2C1=O | -0.8 | 21.1 | -2.0 | -1.7 | -4.9 | -17.5 | ·
C[C@]12CC[C@H]3C(=CCc4cc(O)ccc43)[C@@H]1CCC2=O | 15.1 | 13.9 | -3.7 | -2.6 | 538.1*! | -7.0 | 0.1
COc1ccccc1CC(=O)N1CCOCC1 | 2.7 | 14.7 | -1.2 | -0.9 | 878.2* | 0.4 | -0.1
COc1ccccc1C(=O)NC(=O)COC(=O)Cc1ccccc1[N+](=O)[O-] | · | · | · | · | 616.6* | · | -0.8
Cc1ccc(S(=O)(=O)N2c3ccc(S(N)(=O)=O)cc3CC2C)cc1 (centres undefined) | -14.5 | 8.5 | -3.9 | -1.5 | + | -0.9 | 1.0
CCCCCC(=O)NNC1=NCC(Cc2cccc(Cl)c2)S1 (centres undefined) | 7.2 | -18.5 | -1.0 | -0.6 | 733.7* | -18.3 | 0.6
CCN1C(=S)N[C@@H](CCc2ccccc2)C(C(=O)OC)=C1C | 3.7 | -16.5 | -5.0 | -2.0 | + | -15.1 | 0.2
COc1ccc(NC(=O)COC(=O)c2cc(OC)c(OC)c(OC)c2)c([N+](=O)[O-])c1 | 13.2 | · | -1.7 | -1.5 | -31.2 | -0.4 | ·
COc1c2ccoc2nc2c(OC)c(OC[C@@H](O)C(C)(C)O)ccc12 | · | · | · | · | 724.3* | · | -0.8
Cc1cc(=O)oc2cc(OC(C)C(=O)NC3CCN(Cc4ccccc4)CC3)ccc12 (centres undefined) | 3.3 | 1.5 | -1.9 | 0.3 | -12.1 | 15.1 | ·
COc1ccccc1CNc1nc(SC)ncc1CO | 14.0 | 28.4 | -1.2 | -2.4 | 473.7* | 2.2 | 0.2
Cc1ccccc1-c1nnnn1C1CCS(=O)(=O)C1 (centres undefined) | 11.0 | 28.4 | -0.1 | -1.6 | + | 2.6 | 0.3
O=C(/C=C/c1ccc(F)cc1)NCC1(c2ccccc2)CCOCC1 | 2.1 | 31.9 | -2.5 | -2.7 | 541.7* | -32.2 | -0.3
COc1ccc(/C=C/C(=O)NCC(=O)N/N=C/c2cccs2)cc1 | 2.6 | 4.9 | -3.5 | -5.3 | -2.0 | -25.5 | ·
NNC(=O)c1csc(-c2ccc(C(F)(F)F)cc2Cl)n1 | 8.0 | 8.7 | -2.5 | -2.0 | -21.7 | -5.4 | ·
CCN(Cc1ccccc1)C(=O)CCS(=O)(=O)c1ccc2c(c1)n(C)c(=O)c(=O)n2C | 12.0 | 15.7 | -1.0 | -0.8 | 9.0 | -16.1 | ·
N#Cc1ccc(CN2CCN(C(=O)C3CC(=O)N(c4ccccc4F)C3)CC2)cc1 (centres undefined) | · | · | · | · | 1.2 | · | ·
SMILES | SUMO HTRF inh | NALP1 yeast inh | IMP-1 inhibitor | VIM-2 inh | SUMO Mot1 rescue | DNA FID counter | Yeast Mot1 SUMO
CNC(=O)NNC(=O)c1csc(-c2ccc(C(F)(F)F)cc2Cl)n1 | -4.6 | · | 1.3 | 1.6 | 381.1* | -5.8 | 0.0
O=C(CSc1nnc(Nc2ccccc2F)s1)NCC1CCCO1 (centres undefined) | · | · | · | · | 3.9 | · | ·
COc1cc2c(=O)n(CCC(=O)NCC3CCCO3)c(=O)n(CC(=O)Nc3ccccc3C)c2cc1OC (centres undefined) | -3.5 | -13.5 | -4.7 | -1.5 | 444.2* | -23.7 | 0.4
CC1(c2ccc(Cl)cc2)NC(=O)CS1 (centres undefined) | -3.2 | -2.8 | -1.7 | -1.9 | -10.6 | 1.1 | ·
Cc1cc(C#Cc2c(-c3ccccc3)n(C)c3ccccc23)ccc1F | 18.5 | -6.9 | -0.9 | 1.1 | 715.8* | -13.9 | -0.5
CCOC(=O)C1(Cc2cccc(Cl)c2)CCCN(C(=O)CCSC)C1 (centres undefined) | -5.5 | 19.8 | 1.4 | 3.1 | -14.0 | -43.9 | ·
COc1ccc2c(c1)CCc1sc(NC(=O)c3ccc(C)cc3)nc1-2 | -8.3 | 11.0 | -1.0 | -3.1 | · | 2.2 | ·
O=C1COc2ccc(C(=O)COC(=O)c3c(F)cccc3Cl)cc2N1 | · | · | · | · | -5.0 | · | ·
O=C(Nc1ccc(Cl)cc1)c1cc2nc(-c3ccco3)cc(C(F)(F)F)n2n1 | 27.9 | 11.7 | -2.5 | -1.9 | -13.6 | -16.8 | ·
Cc1ccccc1C(=O)NN(C)c1nc2ccccc2nc1C(F)(F)F | 4.7 | 2.0 | -1.9 | -2.3 | + | -0.9 | 0.7
COc1ccc2c(c1)c(CC(=O)OCC(N)=O)c(C)n2C(=O)c1ccc(Cl)cc1 | -8.6 | · | -3.2 | -0.5 | 674.3* | -5.3 | 0.5
CCOC(=O)c1cnc2c(C)c(C)ccc2c1Nc1ccc(S(=O)(=O)Nc2ncccn2)cc1 | 24.2 | 1.2 | -3.4 | -0.4 | -6.2 | -0.8 | ·
CCOC(=O)c1sc(NC(=O)C(CC)OC(=O)c2ccco2)nc1C (centres undefined) | -0.7 | 8.3 | -2.3 | 0.0 | 889.2* | -18.2 | 0.3
O=C1[C@H]2[C@H](C=CC[C@H]2C(=O)N2CCOCC2)CCN1Cc1ccccc1 | · | · | · | · | -1.5 | · | ·
COc1ccc(NC(=O)CC(C)C)c(OC)c1 | 24.2 | -0.4 | -3.4 | -2.4 | 789.1* | -0.4 | 0.3
CC(Oc1ccc2ccc(=O)oc2c1)C(=O)c1ccccc1 (centres undefined) | -3.7 | 34.5 | -0.7 | -1.1 | 5.7 | 4.0 | ·
COCC(C)n1c(C)cc(C(=O)CSc2ccc(NC(C)=O)cc2)c1C (centres undefined) | 15.0 | 38.4 | -1.8 | -4.2 | + | -10.3 | -0.5
COC(=O)c1ccccc1SC(CC(=O)c1ccccc1)c1ccc(F)cc1 (centres undefined) | 1.5 | · | -2.1 | -0.3 | 460.6* | -3.0 | 0.5
CC(Nc1nc2ccccc2n2cnnc12)c1ccccc1 (centres undefined) | 4.1 | -7.7 | -3.5 | -4.9 | 62.6 | -23.7 | ·
CCCCN(C/C=C/c1ccccc1OC)Cc1ccccc1 | -3.2 | -10.4 | -2.3 | -4.0 | 528.5* | 1.6 | 0.2
Cc1cccn2c(=O)c3cc(C(=O)NC4CCCC4)c(=N)n(CC4CCCO4)c3nc12 (centres undefined) | 23.5 | 4.1 | -4.1 | -0.8 | 3.6 | 0.4 | ·
CC1CCCC(C)N1C(=O)CSc1nnnn1-c1cccc2c1CCCC2 (centres undefined) | -3.5 | 0.5 | -3.0 | -1.8 | 414.1* | -31.7 | -0.2
CC(C)CC(=O)/C=C/n1c(=S)oc2ccccc21 | 3.8 | 24.4 | -1.4 | -0.6 | 24.5 | 3.7 | ·

Compound activity deposited in PubChem BioAssay by several laboratories.
